{"source": "ChEMBL document CHEMBL3272290", "about": "“Contragestational agents. 1. Steroidal O-aryloximes” (J Med Chem, 1977)"}
{"tested_on": "Rattus norvegicus", "test": "Antifertility activity in Wistar rat assessed as inhibition of preimplantive gestation by measuring resorptions at 40 mg/kg, po administered in days 9 to 12 of pregnancy measured on day 21", "assay_type": "functional", "design": "scale not given: the % may be the effect or the level left", "how_it_was_run": "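Groups of five pregnant female Wistar-derived rats dosed orally on days 9–12 of pregnancy, in sesame oil at 0.5 mL per 200 g body weight. Read-out was the percentage of resorptions.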", "units": {"Activity": "%"}}
{"smiles": "C[C@]12CC/C(=N\\Oc3ccc([N+](=O)[O-])cn3)C[C@@H]1CC[C@@H]1[C@@H]2CC[C@]2(C)[C@@H](O)CC[C@@H]12", "Activity": 6}
{"smiles": "CC(=O)[C@H]1CC[C@H]2[C@@H]3CC[C@H]4C/C(=N/Oc5ccc([N+](=O)[O-])cc5)CC[C@]4(C)[C@H]3CC[C@]12C", "Activity": 4}
{"smiles": "Cc1cc([N+](=O)[O-])ccc1O/N=C1\\CC[C@@]2(C)[C@@H](CC[C@@H]3[C@@H]2CC[C@]2(C)[C@@H](O)CC[C@@H]32)C1", "Activity": 5.7}
{"smiles": "C[C@]12CC/C(=N\\Oc3ccc(C(F)(F)F)cc3)C[C@@H]1CC[C@@H]1[C@@H]2CC[C@]2(C)[C@@H](O)CC[C@@H]12", "Activity": 4.8}
{"smiles": "C[C@]12CC/C(=N\\OCc3ccccc3)C[C@@H]1CC[C@@H]1[C@@H]2CC[C@]2(C)[C@@H](O)CC[C@@H]12", "Activity": 13.3}
{"smiles": "C[C@]12CC/C(=N\\Oc3ccc([N+](=O)[O-])cc3)C[C@H]1CC[C@@H]1[C@@H]2CC[C@]2(C)[C@@H](O)CC[C@@H]12", "Activity": 10.9}
{"smiles": "C[C@]12CC/C(=N\\Oc3ccccn3)C[C@@H]1CC[C@@H]1[C@@H]2CC[C@]2(C)[C@@H](O)CC[C@@H]12", "Activity": 0}
{"smiles": "Cc1cc(O/N=C2\\CC[C@@]3(C)[C@@H](CC[C@@H]4[C@@H]3CC[C@]3(C)[C@@H](O)CC[C@@H]43)C2)ccc1[N+](=O)[O-]", "Activity": 13.1}
{"smiles": "C[C@]12CC[C@H]3[C@@H](CCC4=C/C(=N/Oc5ccccn5)CC[C@@]43C)[C@@H]1CC[C@@H]2O", "Activity": 75.9}
{"smiles": "C#C[C@]1(O)CC[C@H]2[C@@H]3CC[C@H]4C/C(=N/Oc5ccc([N+](=O)[O-])cc5)CC[C@]4(C)[C@H]3CC[C@@]21C", "Activity": 76.9}
{"smiles": "CC(=O)O[C@H]1CC[C@H]2[C@@H]3CC[C@H]4C/C(=N/Sc5ccc([N+](=O)[O-])cc5)CC[C@]4(C)[C@H]3CC[C@]12C", "Activity": 7.5}
{"smiles": "C[C@]12CC/C(=N\\Oc3ccc(C#N)cc3)C[C@@H]1CC[C@@H]1[C@@H]2CC[C@]2(C)[C@@H](O)CC[C@@H]12", "Activity": 12.9}
{"smiles": "CC(=O)O[C@H]1CC[C@H]2[C@@H]3CC[C@H]4CC(=O)CC[C@]4(C)[C@H]3CC[C@]12C", "Activity": 5}
{"smiles": "C[C@]12CC/C(=N\\Oc3ccc([N+](=O)[O-])cc3[N+](=O)[O-])C[C@H]1CC[C@@H]1[C@@H]2CC[C@]2(C)[C@@H](O)CC[C@@H]12", "Activity": 5.4}
{"smiles": "C[C@]12CC/C(=N\\Oc3ccc([N+](=O)[O-])cc3)C[C@@H]1CC[C@@H]1[C@@H]2CC[C@]2(C)[C@@H](N)CC[C@@H]12", "Activity": 2}
{"smiles": "C[C@]12CC[C@H]3[C@@H](CCC4=C/C(=N/Oc5ccccc5[N+](=O)[O-])CC[C@@H]43)[C@@H]1CC[C@@H]2O", "Activity": 11.9}
{"smiles": "C[C@]12CC/C(=N\\OCc3ccc(Br)c(O)c3)C[C@@H]1CC[C@@H]1[C@@H]2CC[C@]2(C)[C@@H](O)CC[C@@H]12", "Activity": 8.8}
{"smiles": "C[C@]12CC/C(=N\\Oc3ccc([N+](=O)[O-])cc3)C[C@@H]1CC[C@@H]1[C@@H]2CC[C@@]2(C)[C@H]1CCC21SCCS1", "Activity": 4}
{"smiles": "C[C@]12CC/C(=N\\Oc3ccc([N+](=O)[O-])cc3)C[C@@H]1CC[C@@H]1[C@@H]2CC[C@]2(C)[C@@H](O[N+](=O)[O-])CC[C@@H]12", "Activity": 30.8}
{"smiles": "C[C@]12CC/C(=N\\Oc3ccccc3)C[C@H]1CC[C@@H]1[C@@H]2CC[C@]2(C)[C@@H](O)CC[C@@H]12", "Activity": 11.9}
{"smiles": "C[C@]12CC[C@H]3[C@@H](CC[C@H]4C/C(=N/Oc5ccc([N+](=O)[O-])cc5[N+](=O)[O-])CC[C@@H]43)[C@@H]1CC[C@@H]2O", "Activity": 16.4}
{"smiles": "C[C@]12CC[C@H]3[C@@H](CCC4=C/C(=N/Oc5ccc([N+](=O)[O-])cc5)CC[C@@]43C)[C@@H]1CC[C@@H]2O", "Activity": 93.8}
